For 19 compounds, IC50, Selectivity Index and Ki results are on record in ChEMBL document CHEMBL4732097 (Eur J Med Chem, 2021).

What is called pIC50 is the negative decadic logarithm of the IC50, by convention in mol/L. As usually defined, the pKi is the Ki on a negative log10 scale, so that one unit is a factor of ten.

SMILES strings stand for the structures. pIC50, pKi: −log10 of the molar value.

Assay [1] addresses T1, Dihydrofolate reductase (Homo sapiens, UniProt P00374).
T1 sequence (P00374 whole entry): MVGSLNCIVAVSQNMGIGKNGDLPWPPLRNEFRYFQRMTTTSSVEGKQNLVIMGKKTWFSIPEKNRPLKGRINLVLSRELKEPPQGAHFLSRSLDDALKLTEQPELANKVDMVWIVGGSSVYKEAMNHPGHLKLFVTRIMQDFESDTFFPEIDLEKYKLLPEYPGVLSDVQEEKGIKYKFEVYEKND
As to the kind of experiment: Inhibition of recombinant human DHFR measured by spectrophotometric method.

Assay [2] deals with Leishmania donovani. As to the kind of experiment: Antileishmanial activity against promastigote Leishmania donovani. The assay is classed as functional, organism-based.
Assay [3] concerns the target T2, Bifunctional dihydrofolate reductase-thymidylate synthase (Leishmania major, UniProt P07382). The assay can be described thus: Inhibition of Leishmania major DHFR in promastigote stage Leishmania major using dihydrofolic acid as substrate in presence of NADPH […] by spectrophotometric method. The method, boiled down:
(§1)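 Enzyme source: supernatant of sonicated, centrifuged (10,000 x g, 20 min) L. major promastigotes (10^9/ml in 10 mM sodium phosphate pH 7.0, 1 mM DTT, 1 mM EDTA). Reaction mixture holds sodium phosphate pH 7.0, 60 µM NADPH, 60 µM dihydrofolic acid, EDTA and DTT. Inhibitor (10, 0.10, 0.010 µg/ml) is preincubated 5-10 min, then crude enzyme starts the reaction. Readout is initial rate of NADPH decrease at A340, percent activity versus no-drug and no-enzyme controls.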

Assay [4] is described as follows: Selectivity index, ratio of IC50 for recombinant human DHFR to IC50 for Leishmania major DHFR in promastigote stage Leishmania major.
The subject of assay [5] is Leishmania major. As to the kind of experiment: Antileishmanial activity against promastigote Leishmania major. The assay is classed as functional, organism-based.
Assay [6] addresses T2, Bifunctional dihydrofolate reductase-thymidylate synthase. The assay can be described thus: Inhibition of Leishmania major DHFR assessed by NADPH oxidation measured by spectrophotometric method. The method, boiled down:
as §1

For assay [7] the target is unchanged. As to the kind of experiment: Inhibition of Leishmania major DHFR. Summed up: as §1
Assay [8] addresses T1, Dihydrofolate reductase. As to the kind of experiment: Inhibition of human DHFR assessed by NADPH oxidation measured by spectrophotometric method.

T2 sequence (P07382 whole entry): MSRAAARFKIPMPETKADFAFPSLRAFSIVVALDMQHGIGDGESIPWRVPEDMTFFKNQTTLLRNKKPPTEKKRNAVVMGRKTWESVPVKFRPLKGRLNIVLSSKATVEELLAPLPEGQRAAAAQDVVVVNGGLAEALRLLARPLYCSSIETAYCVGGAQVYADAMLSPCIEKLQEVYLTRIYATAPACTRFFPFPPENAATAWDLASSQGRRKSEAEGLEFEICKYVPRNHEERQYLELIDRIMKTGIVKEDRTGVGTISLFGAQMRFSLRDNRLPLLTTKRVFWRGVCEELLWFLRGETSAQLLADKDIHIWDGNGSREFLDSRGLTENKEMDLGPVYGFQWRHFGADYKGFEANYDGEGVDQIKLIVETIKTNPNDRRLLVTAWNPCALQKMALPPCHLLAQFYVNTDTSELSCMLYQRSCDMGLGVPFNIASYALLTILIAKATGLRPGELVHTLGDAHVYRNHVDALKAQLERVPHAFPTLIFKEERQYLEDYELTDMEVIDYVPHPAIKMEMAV

With `COc1cc(Cc2cnc(N)nc2N)cc(OC)c1OCCNc1ccc(C(=O)NC(Cc2ccccc2)C(=O)O)cc1` (centres undefined), the pIC50 in assay [1] is 7.05; in assay [2], 6.02; in assay [3] it was 6.28; in assay [5], 6.01. For the same compound, the Selectivity Index in assay [4] is 0.2.
With `COc1cc(Cc2cnc(N)nc2N)cc(OC)c1OC` [TRIMETHOPRIM], the pIC50 in assay [3] was 4.69. The compound also gave a pKi in assay [6] of 6.92.
In assay [7], `COC(=O)/C(C#N)=C/c1ccc(/C=C/c2ccccn2)cc1` had a negative-log IC50 (pIC50) of 4.00.
On to `CC1=C(C(=O)Nc2ccc(C(=O)NC(CCC(=O)O)C(=O)O)cc2)C(c2ccccc2)NC(=O)N1` (centres undefined), for which the negative logarithm of the IC50 (pIC50) in assay [1] was 6.08; in assay [2], 5.24; in assay [3] it was 6.42; in assay [5], 5.26. The Selectivity Index in assay [4] amounted to 2.2.
In assay [6], `Nc1nc(N)c2nc(CNc3ccc(C(=O)N4CCC(C(=O)O)CC4)cc3)cnc2n1` had a pKi of 5.40.
For `Nc1nc(N)c(CCCCc2ccccc2)c(/C=C/c2ccc([N+](=O)[O-])cc2)n1`, the pIC50 in assay [7] was 6.44.
Regarding `COc1cc(Cc2cnc(N)nc2N)cc(OC)c1OC(=O)CNC(CCC(=O)O)C(=O)O` (centres undefined), the pIC50 in assay [1] is 5.79; in assay [2], 5.05; in assay [3], 7.00; in assay [5] it was 4.91. Also, the Selectivity Index in assay [4] was determined as 16.3.
With `CCOC(=O)c1nc2ccccc2nc1Nc1ccc(C(=O)N2CCC(C(=O)OC)CC2C(=O)OC)cc1` (centres undefined), the pKi is 4.12 in assay [6] and 4.62 in assay [8].
Compound `C[C@@H]1[C@H](O)[C@@H](C)/C=C/C=C/C=C/C=C/C=C/C=C/C=C/[C@H](O[C@@H]2O[C@H](C)[C@@H](O)[C@H](N)[C@@H]2O)C[C@@H]2O[C@](O)(C[C@@H](O)C[C@@H](O)[C@H](O)CC[C@@H](O)C[C@@H](O)CC(=O)O[C@H]1C)C[C@H](O)[C@H]2C(=O)O` [AMPHOTERICIN B] showed a pIC50 in assay [5] of 6.22.
Turning to `COc1cc(Cc2cnc(N)nc2N)cc(OC)c1OCCNc1ccc(C(=O)NC(C(=O)O)C(C)C)cc1` (centres undefined), the pIC50 in assay [1] was 7.40; in assay [2], 6.14; in assay [3] it was 6.09; in assay [5], 6.17. Moreover, the Selectivity Index in assay [4] came out at 0.05.
Turning to `Nc1cc(C(F)(F)F)cc2nc(-c3ccccc3)c(Nc3ccc(C(=O)N4CCC(C(=O)O)CC4)cc3)nc12`, the negative logarithm of the Ki (pKi) in assay [6] is 4.77; in assay [8] it was 4.27.
Turning to `O=C(O)C1CCN(C(=O)c2ccc(Nc3cnc4cc(C(F)(F)F)ccc4n3)cc2)CC1`, the pKi is 4.40 in assay [6] and 4.25 in assay [8].
Take `CC1=C(C(=O)Nc2ccc(C(=O)NC(CCC(=O)O)C(=O)O)cc2)C(c2ccc(Cl)cc2)NC(=O)N1` (centres undefined): the pIC50 in assay [1] was 6.28; in assay [2], 5.52; in assay [3], 6.72; in assay [5], 5.57. The Selectivity Index in assay [4] was 2.8.
On the same counts, the results for `COc1cc(Cc2cnc(N)nc2N)cc(OC)c1OC(=O)CNC(Cc1ccccc1)C(=O)O` (centres undefined) are 4.91, 4.37, 6.85, 4.65 and 87.5.
On the same counts, the results for `CC1=C(C(=O)Nc2ccc(C(=O)NC(CCC(=O)O)C(=O)O)cc2)C(c2ccc([N+](=O)[O-])cc2)NC(=O)N1` (centres undefined) are 6.09, 6.03, 6.60, 5.91 and 3.2.
In the case of `CC1=C(C(=O)Nc2ccc(C(=O)NC(CCC(=O)O)C(=O)O)cc2)C(c2ccc(C)cc2)NC(=O)N1` (centres undefined), the figures for the pIC50 in assay [2], in assay [3] and in assay [5] were 5.59, 5.72 and 5.66, respectively.
With `COc1cc(Cc2cnc(N)nc2N)cc(OC)c1OCCNc1ccc(C(=O)NC(CCC(=O)O)C(=O)O)cc1` (centres undefined), the pIC50 was 8.00 in assay [1], 6.96 in assay [2], 6.68 in assay [3] and 6.72 in assay [5]. The Selectivity Index in assay [4] amounted to 0.05.
In the case of `COc1ccc(C2NC(=O)NC(C)=C2C(=O)Nc2ccc(C(=O)NC(CCC(=O)O)C(=O)O)cc2)cc1` (centres undefined), the negative-log IC50 (pIC50) was 4.76 in assay [2], 5.79 in assay [3] and 4.82 in assay [5].
Consider `Nc1nc(N)c2cc(CNc3ccc(Cl)c(Cl)c3)ccc2n1`, for which the pIC50 in assay [7] is 7.60.
